{"source": "ChEMBL document CHEMBL4673384", "about": "“Studying Histone Deacetylase Inhibition and Apoptosis Induction of Psammaplin A Monomers with Modified Thiol Group” (ACS Med Chem Lett, 2021)", "key": {"[1]": {"tested_on": "HL-60", "assay": "Induction of apoptosis in human HL-60 cells assessed as cleavage of PARP at 0.5 to 2 uM after 24 hrs Western blot analysis", "type": "functional, cell-based", "conditions": "dose 0.5-2 µM", "in_short": "(§1)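 HL-60 cells were treated for 24 h at the indicated concentrations, then analysed by Western blot. Blots were probed for cleavage of PARP and caspase-3, -8 and -9. Ac-H3, Ac-α-tubulin and β-actin were also detected, with β-actin as the loading reference.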"}, "[2]": {"tested_on": "HL-60", "assay": "Induction of apoptosis in human HL-60 cells assessed as necrotic cells at 0.5 uM incubated for 24 hrs by propidium iodide and annexin-V FITC staining based FACS analysis (reference value: 0.3 %)", "type": "functional"}, "[3]": {"tested_on": "HL-60", "assay": "Induction of apoptosis in human HL-60 cells assessed as cleavage of caspase-3 at 0.5 to 2 uM after 24 hrs Western blot analysis", "type": "functional, cell-based", "conditions": "dose 0.5-2 µM", "in_short": "as §1"}, "[4]": {"tested_on": "HL-60", "assay": "Induction of apoptosis in human HL-60 cells assessed as early apoptotic cells at 1 uM incubated for 24 hrs by propidium iodide and annexin-V FITC staining based FACS analysis (reference value: 2.8 %)", "type": "functional"}, "[5]": {"tested_on": "HL-60", "assay": "Induction of apoptosis in human HL-60 cells assessed as cleavage of caspase-9 at 0.5 to 2 uM after 24 hrs Western blot analysis", "type": "functional, cell-based", "conditions": "dose 0.5-2 µM", "in_short": "as §1"}, "[6]": {"tested_on": "HL-60", "assay": "Induction of apoptosis in human HL-60 cells assessed as late apoptotic cells at 1 uM incubated for 24 hrs by propidium iodide and annexin-V FITC staining based FACS analysis (reference value: 4.8 %)", "type": "functional"}, "[7]": {"target": "Histone deacetylase 1 (Homo sapiens, UniProt Q13547)", "sequence (Q13547 whole entry)": "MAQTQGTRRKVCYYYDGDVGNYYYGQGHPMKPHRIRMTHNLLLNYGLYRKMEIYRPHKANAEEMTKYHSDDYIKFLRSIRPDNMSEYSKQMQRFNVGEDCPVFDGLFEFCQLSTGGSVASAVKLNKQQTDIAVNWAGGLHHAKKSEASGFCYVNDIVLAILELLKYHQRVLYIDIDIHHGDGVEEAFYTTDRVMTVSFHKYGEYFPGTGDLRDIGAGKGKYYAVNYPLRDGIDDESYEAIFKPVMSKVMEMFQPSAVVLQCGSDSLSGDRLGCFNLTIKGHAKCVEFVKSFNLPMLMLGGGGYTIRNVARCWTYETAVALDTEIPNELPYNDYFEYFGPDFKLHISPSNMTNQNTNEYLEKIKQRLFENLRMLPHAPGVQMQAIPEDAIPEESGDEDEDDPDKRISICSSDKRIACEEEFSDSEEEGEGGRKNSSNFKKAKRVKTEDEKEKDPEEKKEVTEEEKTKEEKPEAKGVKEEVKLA", "assay": "Inhibition of HDAC1 in human HL-60 cells assessed as increase in Ac-H3 level at 0.5 to 2 uM incubated for 24 hrs by Western blot analysis", "type": "cell-based", "conditions": "dose 0.5-2 µM", "in_short": "(§2)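 Compound given to HL-60 cells for 24 h at the stated concentrations, then lysed. Acetyl-histone H3 and acetyl-α-tubulin levels were read by Western blot, with total H3, α-tubulin or β-actin as references.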"}, "[8]": {"target": "Histone deacetylase 2 (Homo sapiens, UniProt Q92769)", "sequence (Q92769 whole entry)": "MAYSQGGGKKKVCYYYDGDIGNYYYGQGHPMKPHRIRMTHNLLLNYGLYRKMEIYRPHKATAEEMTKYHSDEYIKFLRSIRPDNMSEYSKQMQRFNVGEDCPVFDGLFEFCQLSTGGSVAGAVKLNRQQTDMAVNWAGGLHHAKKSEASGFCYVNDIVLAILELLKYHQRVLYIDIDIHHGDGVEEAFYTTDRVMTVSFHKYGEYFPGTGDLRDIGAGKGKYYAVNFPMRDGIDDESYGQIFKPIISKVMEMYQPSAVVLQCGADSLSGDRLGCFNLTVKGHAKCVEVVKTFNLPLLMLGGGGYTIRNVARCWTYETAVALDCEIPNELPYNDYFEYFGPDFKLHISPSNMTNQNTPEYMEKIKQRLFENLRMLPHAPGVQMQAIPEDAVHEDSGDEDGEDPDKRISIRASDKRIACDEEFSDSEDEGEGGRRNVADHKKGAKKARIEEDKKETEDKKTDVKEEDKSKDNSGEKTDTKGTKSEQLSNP", "assay": "Inhibition of HDAC2 in human HL-60 cells assessed as increase in Ac-H3 level at 0.5 to 2 uM incubated for 24 hrs by Western blot analysis", "type": "cell-based", "conditions": "dose 0.5-2 µM", "in_short": "as §2"}, "[9]": {"tested_on": "HL-60", "assay": "Induction of apoptosis in human HL-60 cells assessed as late apoptotic cells at 2 uM incubated for 24 hrs by propidium iodide and annexin-V FITC staining based FACS analysis (reference value: 4.8 %)", "type": "functional"}, "[10]": {"target": "T1, Protein deacetylase HDAC6 (Homo sapiens) (UniProt Q9UBN7)", "T1 sequence (whole entry)": "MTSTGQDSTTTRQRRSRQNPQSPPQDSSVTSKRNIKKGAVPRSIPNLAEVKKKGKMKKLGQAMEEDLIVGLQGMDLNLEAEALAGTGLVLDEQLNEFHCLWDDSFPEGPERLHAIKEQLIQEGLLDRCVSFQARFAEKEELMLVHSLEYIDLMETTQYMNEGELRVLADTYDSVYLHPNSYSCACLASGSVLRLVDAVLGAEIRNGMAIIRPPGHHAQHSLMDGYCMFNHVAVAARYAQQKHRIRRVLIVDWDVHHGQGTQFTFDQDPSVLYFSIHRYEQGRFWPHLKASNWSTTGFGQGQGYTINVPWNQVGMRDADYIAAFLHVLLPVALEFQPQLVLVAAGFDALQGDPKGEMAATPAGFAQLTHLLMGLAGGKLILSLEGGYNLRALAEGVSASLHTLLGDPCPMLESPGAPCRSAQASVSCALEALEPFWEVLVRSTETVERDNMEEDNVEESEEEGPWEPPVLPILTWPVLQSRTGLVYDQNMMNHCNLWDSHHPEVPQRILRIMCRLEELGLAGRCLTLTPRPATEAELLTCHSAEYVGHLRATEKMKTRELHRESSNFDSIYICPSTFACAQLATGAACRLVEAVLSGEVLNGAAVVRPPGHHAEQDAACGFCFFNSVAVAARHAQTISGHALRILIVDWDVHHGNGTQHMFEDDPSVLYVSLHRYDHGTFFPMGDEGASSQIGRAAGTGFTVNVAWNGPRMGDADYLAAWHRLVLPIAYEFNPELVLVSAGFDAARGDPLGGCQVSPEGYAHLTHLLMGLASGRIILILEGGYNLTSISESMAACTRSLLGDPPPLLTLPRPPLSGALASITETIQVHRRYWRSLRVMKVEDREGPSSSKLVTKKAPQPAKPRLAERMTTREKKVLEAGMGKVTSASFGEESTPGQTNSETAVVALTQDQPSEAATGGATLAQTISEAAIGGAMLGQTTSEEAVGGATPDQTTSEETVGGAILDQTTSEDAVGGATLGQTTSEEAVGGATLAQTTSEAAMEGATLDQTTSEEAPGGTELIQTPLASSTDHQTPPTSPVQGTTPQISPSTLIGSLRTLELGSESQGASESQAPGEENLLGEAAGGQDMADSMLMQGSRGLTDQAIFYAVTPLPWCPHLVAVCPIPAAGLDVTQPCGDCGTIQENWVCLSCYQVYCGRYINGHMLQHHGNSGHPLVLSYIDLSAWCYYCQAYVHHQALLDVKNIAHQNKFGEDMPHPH", "assay": "Inhibition of HDAC6 in human HL-60 cells assessed as increase in acetylated alpha tubulin level at 0.5 uM after 24 hrs by Western blot analysis", "type": "cell-based", "in_short": "as §2"}, "[11]": {"tested_on": "HL-60", "assay": "Induction of apoptosis in human HL-60 cells assessed as cleavage of caspase-8 at 0.5 to 2 uM after 24 hrs Western blot analysis", "type": "functional, cell-based", "conditions": "dose 0.5-2 µM", "in_short": "as §1"}, "[12]": {"tested_on": "HL-60", "assay": "Induction of apoptosis in human HL-60 cells assessed as viable cells at 1 uM incubated for 24 hrs by propidium iodide and annexin-V FITC staining based FACS analysis (reference value: 92.5 %)", "type": "functional", "conditions": "read-out: Activity"}, "[13]": {"tested_on": "HL-60", "assay": "Induction of apoptosis in human HL-60 cells assessed as early apoptotic cells at 1 uM incubated for 24 hrs by propidium iodide and annexin-V FITC staining based FACS analysis (reference value: 2.9 %)", "type": "functional"}, "[14]": {"tested_on": "HL-60", "assay": "Induction of apoptosis in human HL-60 cells assessed as late apoptotic cells at 8 uM incubated for 24 hrs by propidium iodide and annexin-V FITC staining based FACS analysis (reference value: 4.2 %)", "type": "functional"}, "[15]": {"tested_on": "HL-60", "assay": "Induction of apoptosis in human HL-60 cells assessed as necrotic cells at 8 uM incubated for 24 hrs by propidium iodide and annexin-V FITC staining based FACS analysis (reference value: 0.5 %)", "type": "functional"}, "[16]": {"tested_on": "HL-60", "assay": "Induction of apoptosis in human HL-60 cells assessed as early apoptotic cells at 8 uM incubated for 24 hrs by propidium iodide and annexin-V FITC staining based FACS analysis (reference value: 2.9 %)", "type": "functional"}, "[17]": {"assay": "Antitumor activity against mouse LL/2 cells inoculated in C57BL/6J mouse assessed as reduction of tumor weight at 100 mg/kg, ip administered for 12 days and measured at day 14 (reference value: 1.2 +/- 0.3 g)", "type": "functional, Lewis lung carcinoma", "conditions": "time 12 day"}, "[18]": {"assay": "Toxicity in mouse LL/2 cells inoculated C57BL/6J mouse assessed as effect on body weight by measuring end body weight at 100 mg/kg, ip administered for 12 days and measured for every 2 days (reference value: 17.8 +/- 0.7 g)", "type": "organism-based", "conditions": "in vivo, 288 h, time 12 day"}}, "note": "Active and inactive are the calls of the source. The rule behind the calls is not given here."}
{"smiles": "O=C(CCNC(=O)/C(Cc1ccc(O)c(Br)c1)=N/O)NO", "values": [{"measurement": "Activity", "setting": "[1]", "value": "Active"}, {"measurement": "Activity", "setting": "[2]", "value": 0.2, "unit": "%"}, {"measurement": "Activity", "setting": "[3]", "value": "Active"}, {"measurement": "Activity", "setting": "[4]", "value": 7.1, "unit": "%"}, {"measurement": "Activity", "setting": "[5]", "value": "Active"}, {"measurement": "Activity", "setting": "[6]", "value": 12.6, "unit": "%"}, {"measurement": "inhibition", "setting": "[7]", "value": "Active"}, {"measurement": "inhibition", "setting": "[8]", "value": "Active"}, {"measurement": "Activity", "setting": "[9]", "value": 21.9, "unit": "%"}, {"measurement": "inhibition", "setting": "[10]", "value": "Active"}, {"measurement": "Activity", "setting": "[11]", "value": "Active"}]}
{"smiles": "O=C(NCCSSCCNC(=O)/C(Cc1ccc(O)c(Br)c1)=N/O)/C(Cc1ccc(O)c(Br)c1)=N/O", "note": "[PSAMMAPLIN A]", "values": [{"measurement": "viability at 1 µM", "setting": "[12]", "value": 88.8, "unit": "%"}, {"measurement": "Activity", "setting": "[13]", "value": 2.6, "unit": "%"}]}
{"smiles": "O=C(NCCS)/C(Cc1ccc(O)c(Br)c1)=N/O", "values": [{"measurement": "Activity", "setting": "[14]", "value": 25.1, "unit": "%"}, {"measurement": "Activity", "setting": "[15]", "value": 3.3, "unit": "%"}, {"measurement": "Activity", "setting": "[16]", "value": 3.3, "unit": "%"}, {"measurement": "Activity", "setting": "[17]", "value": 0.5, "unit": "g"}, {"measurement": "Activity", "setting": "[18]", "value": 16.9, "unit": "g"}]}
